Reference: ChEMBL document CHEMBL2412988, “Synthesis, pH-dependent, and plasma stability of meropenem prodrugs for potential use against drug-resistant tuberculosis” (Bioorg Med Chem, 2013)

How the values were obtained:
[1] = Half life in simulated gastric fluid at 100 uM at pH 1.2 by HPLC analysis; format: physicochemical; conditions: for t1/2: simulated gi fluid, pH 1.2, 100 µM
Summary of the method: (§1)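 Meropenem or prodrug at 100 µM final (from a 5.0 mM DMSO stock) incubated at 37 °C in triplicate in simulated gastric fluid pH 1.2, 100 mM MES pH 6.0, or pH 7.4 buffer, after 2 min buffer pre-warming. Aliquots taken at 0–120 min and injected directly onto reversed-phase HPLC with UV at 300 nm. Half-life, % prodrug remaining at 120 min, or species concentration over time was reported.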

Plasma = experiment: (§2) Half life in human plasma at 5 mM by HPLC analysis; format: ADME, cell-free; conditions: 5000 µM
[2] = Half life in Dunkin-Hartley guinea pig plasma at 5 mM by HPLC analysis; format: ADME, cell-free, Cavia porcellus; conditions: for t1/2: 5000 µM
Summary of the method: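 Pooled plasma from female Dunkin Hartley guinea pigs was pre-warmed 2 min at 37 °C, then prodrug was added from a 5.0 mM stock. Runs were in triplicate. Aliquots were taken at 0, 2.5, 5, 10, 15 and 30 min, quenched with an equal volume of acetonitrile, filtered and analysed by reversed-phase HPLC at 300 nm for half-life.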

[3] = Half life in HEPES buffer at 100 uM at pH 7.4 by HPLC analysis; format: physicochemical; conditions: pH 7.4, 100 µM; summary of the method: as §1
[4] = Prodrug stability in MES buffer assessed as prodrug remaining at 100 uM after 120 mins at pH 6 by HPLC analysis; format: physicochemical; conditions: pH 6, 2 h; summary of the method: as §1
[5] = as §2; format: ADME, cell-free
[6] = Prodrug stability in HEPES buffer assessed as prodrug remaining at 100 uM after 120 mins at pH 7.4 by HPLC analysis; format: physicochemical; conditions: pH 7.4, 2 h; summary of the method: as §1
[7] = Half life in MES buffer at 100 uM at pH 6 by HPLC analysis; format: physicochemical; conditions: pH 6, 100 µM; summary of the method: as §1
[8] = Stability in HEPES buffer assessed as prodrug conversion to meropenem at pH 7.4 by HPLC analysis; format: physicochemical; summary of the method: as §1
[9] = Stability in HEPES buffer assessed as prodrug conversion to 1-Benzosuberol at pH 7.4 by HPLC analysis; format: physicochemical
[10] = Chemical stability of the compound in simulated gastric fluid assessed as compound remaining at 10 uM after 60 mins at pH 1.2; format: physicochemical; conditions: read-out: Stability
[11] = Lipophilicity, log D of the compound; format: physicochemical; conditions: octanol/water
[12] = Chemical stability of the compound in simulated gastric fluid assessed as drug degradation at 10 uM after 30 mins at pH 1.2; format: physicochemical; conditions: read-out: Drug degradation

Row | SMILES | t1/2 [1] | t1/2 (Plasma) | t1/2 [2] | t1/2 [3] | t1/2 [7] | further results
1 | C[C@@H](O)[C@H]1C(=O)N2C(C(=O)OCOC(=O)O[C@@H]3CCCCc4ccccc43)=C(S[C@@H]3CN[C@H](C(=O)N(C)C)C3)[C@H](C)[C@H]12 | 11 min | 34 min | 0.9 min | 27 min |  | 
2 | CC(C)OC(=O)OC(C)OC(=O)C1=C(S[C@@H]2CN[C@H](C(=O)N(C)C)C2)[C@H](C)[C@@H]2[C@@H]([C@@H](C)O)C(=O)N12 (some centres not stated) |  |  |  |  |  | Stability ([4]; 2 h): 92%; half-life at 100 µM ([1]; simulated gastric fluid, pH 1.2): 9.8 min; half-life at 5000 µM [5]: 11 min; half-life at 5000 µM ([2]; Dunkin-Hartley): 1.4 min; Stability ([6]; 2 h): 87%
3 | C[C@@H](O)[C@H]1C(=O)N2C(C(=O)OCOC(=O)O[C@H]3CCc4ccccc43)=C(S[C@@H]3CN[C@H](C(=O)N(C)C)C3)[C@H](C)[C@H]12 |  |  |  | < 1 min |  | 
4 | C[C@@H](O)[C@H]1C(=O)N2C(C(=O)OCOC(=O)O[C@H]3CCCc4ccccc43)=C(S[C@@H]3CN[C@H](C(=O)N(C)C)C3)[C@H](C)[C@H]12 |  |  |  | 1.4 min | 0.9 min | 
5 | C[C@@H](O)[C@H]1C(=O)N2C(C(=O)OCOC(=O)O[C@@H]3CCCc4ccccc43)=C(S[C@@H]3CN[C@H](C(=O)N(C)C)C3)[C@H](C)[C@H]12 |  |  |  | 1.5 min | 0.96 min | 
6 | C[C@@H](O)[C@H]1C(=O)N2C(C(=O)OCOC(=O)O[C@H]3CCCCc4ccccc43)=C(S[C@@H]3CN[C@H](C(=O)N(C)C)C3)[C@H](C)[C@H]12 | 9.3 min | 44 min | 1.3 min | 28 min | 32 min | Drug metabolism [8]: Active; Drug metabolism [9]: Active
7 | CC(=O)N1C[C@@H](SC2=C(C(=O)OCOC(=O)O[C@H]3CCCCc4ccccc43)N3C(=O)[C@H]([C@@H](C)O)[C@H]3[C@H]2C)C[C@H]1C(=O)N(C)C | 7 min |  |  | 28 min | 28 min | 
8 | C[C@@H](O)[C@H]1C(=O)N2C(C(=O)OCOC(=O)OC3Cc4ccccc4C3)=C(S[C@@H]3CN[C@H](C(=O)N(C)C)C3)[C@H](C)[C@H]12 | 13 min | 4.3 min | 0.9 min |  |  | Stability [4]: 96%; Stability [6]: 70%
9 | CC(OC(=O)O[C@H]1CCCCc2ccccc21)OC(=O)C1=C(S[C@@H]2CN[C@H](C(=O)N(C)C)C2)[C@H](C)[C@@H]2[C@@H]([C@@H](C)O)C(=O)N12 (mixture of isomers) | 18 min |  |  | 64 min | 80 min | 
10 | C[C@@H](O)[C@H]1C(=O)N2C(C(=O)OCOC(=O)OC3CCc4ccccc4C3)=C(S[C@@H]3CN[C@H](C(=O)N(C)C)C3)[C@H](C)[C@H]12 (mixture of isomers) | 14 min | 8.1 min | 1.7 min |  |  | Stability [4]: 93%; Stability [6]: 78%
11 | C[C@@H](O)[C@H]1C(=O)N2C(C(=O)OCOC(=O)OC3CCCc4ccccc4C3)=C(S[C@@H]3CN[C@H](C(=O)N(C)C)C3)[C@H](C)[C@H]12 (mixture of isomers) | 21 min | 23 min | 1.9 min |  |  | Stability [4]: 96%; Stability [6]: 79%
12 | CC(C)OC(=O)OC(C)OC(=O)C1=C(S[C@@H]2CN[C@H](C(=O)N(C)C)C2)[C@H](C)[C@@H]2[C@@H]([C@@H](C)O)C(=O)N12 (single isomer, unassigned; diastereomer 1) | 8.8 min | 108 min | 6.5 min |  |  | Stability ([4]; 2 h): 94%; Stability ([6]; 2 h): 90%
13 | Nc1nc(/C(=C/CC(=O)O)C(=O)N[C@@H]2C(=O)N3C(C(=O)O)=CCS[C@H]23)cs1 [CEFTIBUTEN] |  |  |  |  |  | remaining at 1 h, 10 µM [10]: 94%
14 | C[C@@H](O)[C@H]1C(=O)N2C(C(=O)O)=C([C@H]3CCCO3)S[C@H]12 [FAROPENEM] |  |  |  |  |  | remaining at 1 h, 10 µM [10]: 70%
15 | C[C@@H](O)[C@H]1C(=O)N2C(C(=O)O)=C(S[C@@H]3CN[C@H](C(=O)N(C)C)C3)[C@H](C)[C@H]12 [MEROPENEM] |  |  |  |  |  | logD [11]: < 2.5; remaining at 1 h, 10 µM [10]: 5%; degraded at 0.5 h, 10 µM [12]: 80%
